pIC50: −log10 of the molar value. Activity calls are given as the source filed them. No cut-off for these calls is given here.
Columns and labels:
MDA-MB-231 [1] = assay: Antiproliferative activity against stimulated human MDA-MB-231 cells after 72 hrs by BrdU incorporation assay; assay type: functional, cell-based; settings: MDA-MB-231, 72 h
Summary of the method: (§1)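 Non-hematopoietic lines grown in DMEM, serum-starved 12 h, then stimulated: 10% FCS (HEK293, A375), PDGF 30 ng/mL (NIH 3T3), EGF 30 ng/mL (MDA-MB-231). 1 × 10^5 cells cultured 3 days over increasing inhibitor concentrations, duplicate wells. Proliferation by 10 µM BrdU labelling with colorimetric anti-BrdU-POD ELISA (TMB).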

PC-3 [2] = assay: Antiproliferative activity against non-stimulated human PC3 after 72 hrs by BrdU incorporation assay; assay type: functional, cell-based; settings: PC-3, 72 h
PBMC [3] = assay: Antiproliferative activity against CD3 deficient human PBMC after 72 hrs by BrdU incorporation assay; assay type: functional, cell-based
Summary of the method: (§2)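 PBMC isolated from healthy donor blood on Ficoll. CD3+ T cells purified with anti-CD3 (autoMACS), identity confirmed as CD3+ by flow cytometry; CD3-depleted PBMC also kept. Stimulation: ConA (10 µg/mL), ODN2006 (0.5 µg/mL) or LPS (50 µg/mL); depleted PBMC got ODN2006 or LPS. Cultured 72 h with inhibitor. Read-out was BrdU uptake, normalized to maximal proliferation without inhibitor.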

PBMC [4] = assay: Cell cycle arrest in human PBMC assessed as accumulation at subG1 phase by flow cytometry; assay type: functional
Summary of the method: (§3)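 PBMC treated with inhibitor 12 and 24 h, then pelleted, PBS-washed and fixed in cold 70% ethanol for at least 12 h. RNase A added for 30 min in the dark, then propidium iodide; DNA content analysed by FACS for G2 and sub-G1 fractions.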

NIH3T3 [5] = assay: Antiproliferative activity against PDGF-stimulated mouse NIH/3T3 cells after 72 hrs by BrdU incorporation assay; assay type: functional, cell-based; settings: NIH3T3, 72 h; summary of the method: as §1
PC-3 [6] = assay: Antiproliferative activity against stimulated human PC3 after 72 hrs by BrdU incorporation assay; assay type: functional, cell-based; settings: PC-3, 72 h
Jurkat [7] = assay: Antiproliferative activity against human Jurkat cells after 72 hrs by BrdU incorporation assay; assay type: functional, cell-based
Summary of the method: (§4)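 Cells grown in RPMI at 37 °C, 5% CO2, then serum-starved 12 h. PBMC stimulated with ConA 10 µg/mL; Jurkat need no stimulation. 1 × 10^5 cells cultured 3 days with or without inhibitor, duplicate wells. Labelled with 10 µM BrdU, DNA denatured, anti-BrdU-POD added, colorimetric TMB read-out; IC50 derived.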

PBMC [8] = assay: Inhibition of PMA/anti-CD28-stimulated IL2 production in human PBMC cells up to 5 uM after 12 hrs by ELISA; assay type: functional, cell-based
Summary of the method: (§5)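 Jurkat or PBMC treated 12 h with 1 µM, 0.5 µM or no inhibitor. 1 × 10^6 cells were then stimulated 12 h with plate-bound anti-TCR C305 (1:500) alone, or with anti-CD28 (1:100) and/or PMA (50 ng/ml); ionomycin 1 µM was also used. Cells spun out at 130g. Supernatant IL-2 measured by ELISA, absorbance 450 nm.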

[9] = Antiproliferative activity against stimulated human keratinocytes after 72 hrs by BrdU incorporation assay; assay type: functional, cell-based; settings: Keratinocyte
Jurkat [10] = assay: Inhibition of TCR-mediated Zap70 phosphorylation in human Jurkat cells after 16 hrs by Western blotting; assay type: cell-based
Summary of the method: (§6)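 Jurkat treated 16 h with inhibitor, then stimulated 1 min at 37 °C with C305 (1:500) or mock PBS. Cells lysed at 2 × 10^7 cells/mL in NP-40 buffer with phosphatase and protease inhibitors. SLP-76 immunoprecipitated; pTyr detected by Western blot with 4G-10. For ZAP-70 activity, ZAP-70 IP was incubated with recombinant His-SLP-76 and 5 µM ATP for 15 min at 30 °C, then blotted for pTyr.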

Jurkat [11] = assay: Inhibition of anti-TCR/antiCD28-stimulated IL2 production in human Jurkat cells […] after 12 hrs by ELISA; assay type: functional, cell-based; summary of the method: as §5
Jurkat [12] = assay: Antiproliferative activity against non-stimulated human Jurkat cells after 72 hrs by BrdU incorporation assay; assay type: functional, cell-based; summary of the method: as §4
Jurkat [13] = assay: Inhibition of TCR-mediated SLP76 phosphorylation in human Jurkat cells after 16 hrs by Western blotting; assay type: cell-based; summary of the method: as §6
PBMC [14] = assay: Antiproliferative activity against non-stimulated human PBMC after 72 hrs by BrdU incorporation assay; assay type: cell-based
HEK293 [15] = assay: Antiproliferative activity against FCS-stimulated human HEK293 cells after 72 hrs by BrdU incorporation assay; assay type: functional, cell-based; settings: HEK293, 72 h; summary of the method: as §1
PBMC [16] = assay: Antiproliferative activity against CD3+ expressing human PBMC after 72 hrs by BrdU incorporation assay; assay type: functional, cell-based; summary of the method: as §2
MDA-MB-231 [17] = assay: Antiproliferative activity against non-stimulated human MDA-MB-231 cells after 72 hrs by BrdU incorporation assay; assay type: functional, cell-based; settings: MDA-MB-231, 72 h
PBMC [18] = assay: Antiproliferative activity against ODN2006-stimulated human PBMC after 72 hrs by BrdU incorporation assay; assay type: functional, cell-based; summary of the method: as §2
A-375 [19] = assay: Antiproliferative activity against FCS-stimulated human A375 cells after 72 hrs by BrdU incorporation assay; assay type: functional, cell-based; settings: A-375, 72 h; summary of the method: as §1
PBMC [20] = assay: Inhibition of anti-TCR/PMA-stimulated IL2 production in human PBMC cells […] after 12 hrs by ELISA; assay type: functional, cell-based; summary of the method: as §5
NIH3T3 [21] = assay: Antiproliferative activity against non-stimulated mouse NIH/3T3 cells after 72 hrs by BrdU incorporation assay; assay type: functional, cell-based; settings: NIH3T3, 72 h
Splenocyte [22] = assay: Inhibition of irradiated BALB/c mouse splenocyte-stimulated IL2 secretion in 2C mouse splenocyte after 72 hrs by mixed lymphocyte reaction; assay type: functional, cell-based
Summary of the method: (§7)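 MLR: splenocytes from 2c mice stimulated by irradiated BALB/c splenocytes in the presence of compound at the specified concentrations, 96-well cultures up to 72 h. Supernatants collected at 24, 48 and 72 h; IL-2 measured by ELISA at 450 nm.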

PBMC [23] = assay: Antiproliferative activity against ConA-stimulated human PBMC after 72 hrs by BrdU incorporation assay; assay type: functional, cell-based; summary of the method: as §4
Jurkat [24] = assay: Inhibition of PMA/anti-CD28-stimulated IL2 production in human Jurkat cells […] after 12 hrs by ELISA; assay type: functional, cell-based; summary of the method: as §5
PBMC [25] = assay: Antiproliferative activity against LPS-stimulated human PBMC after 72 hrs by BrdU incorporation assay; assay type: functional, cell-based; summary of the method: as §2
Jurkat [26] = assay: Antiproliferative activity against ConA-stimulated human Jurkat after 72 hrs by BrdU incorporation assay; assay type: functional, cell-based
PBMC [27] = assay: Inhibition of anti-TCR-stimulated IL2 production in human PBMC cells […] after 12 hrs by ELISA; assay type: functional, cell-based; summary of the method: as §5
Splenocyte [28] = assay: Inhibition of irradiated BALB/c mouse splenocyte-stimulated IL2 secretion in 2C mouse splenocyte at 1 uM after 24 hrs by mixed lymphocyte reaction; assay type: functional, cell-based; summary of the method: as §7
Jurkat [29] = assay: Inhibition of anti-TCR-stimulated IL2 production in human Jurkat cells […] by ELISA; assay type: functional, cell-based; summary of the method: as §5
HEK293 [30] = assay: Antiproliferative activity against non-stimulated human HEK293 cells after 72 hrs by BrdU incorporation assay; assay type: functional, cell-based; settings: HEK293, 72 h
A-375 [31] = assay: Antiproliferative activity against non-stimulated human A375 cells after 72 hrs by BrdU incorporation assay; assay type: functional, cell-based; settings: A-375, 72 h
PBMC [32] = assay: Cell cycle arrest in human PBMC assessed as accumulation at G2 phase by flow cytometry; assay type: functional; summary of the method: as §3

In the case of COc1cc(-c2nc(Nc3ccc(C)cc3)c3ccccc3n2)cc(OC)c1OC, the pIC50 (MDA-MB-231 [1]) was less than 5.00, the pIC50 (PC-3 [2]) was 5.00 and the Activity (PBMC [3]) was “Active”. For the same compound, the Activity (PBMC [4]) was 9.5%, the pIC50 (NIH3T3 [5]) was 5.15 and the pIC50 (PC-3 [6]) was less than 5.00. The pIC50 (Jurkat [7]) was 7.54, the inhibition (PBMC [8]) was “inactive” and the pIC50 [9] was less than 5.00. For the same compound, the inhibition (Jurkat [10]) was “Dose-dependent effect”, the inhibition (Jurkat [11]) was “inactive” and the pIC50 (Jurkat [12]) was 7.30. For the same compound, the inhibition (Jurkat [13]) was “Dose-dependent effect”, the pIC50 (PBMC [14]) was 7.30 and the pIC50 (HEK293 [15]) was 5.00. For the same compound, the pIC50 (PBMC [16]) was 7.00, the pIC50 (MDA-MB-231 [17]) was less than 5.00 and the pIC50 (PBMC [18]) was 6.30. The pIC50 (A-375 [19]) was less than 5.00, the inhibition (PBMC [20]) was “inactive” and the pIC50 (NIH3T3 [21]) was 5.52. The inhibition (Splenocyte [22]) was “inactive”, the pIC50 (PBMC [23]) was 7.15 and the inhibition (Jurkat [24]) was “inactive”. The pIC50 (PBMC [25]) was 6.30, the pIC50 (Jurkat [26]) was 7.00 and the inhibition (PBMC [27]) was “inactive”. The inhibition (Splenocyte [28]) was “inactive”, the inhibition (Jurkat [29]) was “inactive” and the pIC50 (HEK293 [30]) was 5.00. For the same compound, the pIC50 (A-375 [31]) was 6.10 and the Activity (PBMC [32]) was 50%.

Source: ChEMBL document CHEMBL1221292, “Design, synthesis, and evaluation of quinazoline T cell proliferation inhibitors” (Bioorg Med Chem, 2010)
